Active and inactive are the calls of the source.
Legend:
Format in all cases: functional, organism-based
Bacillus cereus = assay: Antibacterial activity against Bacillus cereus at 1 mM by almar blue dye reduction assay
Outline: (§1)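 Single-point primary screen at 1 mM using Alamar Blue dye reduction as the growth read-out.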

Escherichia coli = assay: Antibacterial activity against Escherichia coli at 1 mM by almar blue dye reduction assay; outline: as §1
Staphylococcus aureus = assay: Antibacterial activity against Staphylococcus aureus at 1 mM by almar blue dye reduction assay; outline: as §1
Saccharomyces cerevisiae = assay: Antifungal activity against Saccharomyces cerevisiae at 1 mM by almar blue dye reduction assay; outline: as §1
Candida albicans = assay: Antifungal activity against Candida albicans at 1 mM by almar blue dye reduction assay; outline: as §1
Bacillus subtilis = assay: Antibacterial activity against Bacillus subtilis at 1 mM by almar blue dye reduction assay; outline: as §1
Bacillus anthracis = assay: Antibacterial activity against Bacillus anthracis at 1mM by almar blue dye reduction assay
Pseudomonas aeruginosa = assay: Antibacterial activity against Pseudomonas aeruginosa at 1 mM by almar blue dye reduction assay; outline: as §1
Cryptococcus neoformans = assay: Antifungal activity against Cryptococcus neoformans at 1 mM by almar blue dye reduction assay; outline: as §1

Measured: Activity

CC(C)NC(=O)[C@H](C)[C@H]1CC[C@@H](C[C@@H](C)n2cc(C#Cc3ccc(Oc4ccccc4)cc3)nn2)O1
inactive: all assays above

C[C@H](CC1CCC([C@@H](C)C(=O)N2CCCC2)O1)n1cc(C#CCNC(=O)OCc2ccccc2)nn1 (single isomer, unassigned)
inactive: all assays above

CCCCCC#Cc1cn([C@H](C)C[C@@H]2CC[C@H]([C@@H](C)C(=O)NC(C)C)O2)nn1
inactive: all assays above

CC(C)NC(=O)[C@H](C)[C@H]1CC[C@@H](C[C@@H](C)n2cc(C#Cc3ccccc3)nn2)O1
inactive: all assays above

CCOC(=O)C#Cc1cn([C@H](C)CC2CCC([C@@H](C)C(=O)N(C)Cc3ccccc3)O2)nn1 (single isomer, unassigned)
inactive: all assays above

CC(C)NC(=O)[C@H](C)[C@H]1CC[C@@H](C[C@@H](C)n2cc(C#Cc3cccc4ccccc34)nn2)O1
inactive: all assays above

Cc1cccc(NC(=O)OCC#Cc2cn([C@H](C)CC3CCC([C@@H](C)C(=O)N(C)Cc4ccccc4)O3)nn2)c1 (single isomer, unassigned)
inactive: all assays above

CC(C)NC(=O)[C@H](C)[C@H]1CC[C@@H](C[C@@H](C)n2cc(C#Cc3ccc(C(F)(F)F)cc3)nn2)O1
inactive: all assays above

C[C@H](C[C@@H]1CC[C@H]([C@@H](C)C(=O)N(C)Cc2ccccc2)O1)n1cc(C#CCOc2ccccc2)nn1
inactive: all assays above

C[C@H](C[C@@H]1CC[C@H]([C@@H](C)C(=O)N(C)Cc2ccccc2)O1)n1cc(C#CC2=CCCCC2)nn1
inactive: all assays above

C[C@H](C[C@@H]1CC[C@H]([C@@H](C)C(=O)N2CCCC2)O1)n1cc(C#CCOc2ccc(Br)cc2)nn1
inactive: all assays above

CCN(CC)C(=O)[C@H](C)[C@H]1CC[C@@H](C[C@@H](C)n2cc(C#CCC3CCCC3)nn2)O1
inactive: all assays above

C[C@H](C[C@@H]1CC[C@H]([C@@H](C)C(=O)N(C)Cc2ccccc2)O1)n1cc(C#CCOc2cccc(-c3ccccc3)c2)nn1
inactive: all assays above

CCN(CC)C(=O)[C@H](C)[C@H]1CC[C@@H](C[C@@H](C)n2cc(C#CCC(C)C)nn2)O1
inactive: all assays above

C[C@H](C[C@@H]1CC[C@H]([C@@H](C)C(=O)N2CCN(CC3CCCO3)CC2)O1)n1cc(C#Cc2ccccn2)nn1 (some centres not stated)
inactive: all assays above

C[C@H](C[C@@H]1CC[C@H]([C@@H](C)C(=O)N2CCCC2)O1)n1cc(C#Cc2ccc(C(F)(F)F)cc2)nn1
inactive: all assays above

C[C@H](C[C@@H]1CC[C@H]([C@@H](C)C(=O)N2CCN(CC3CCCO3)CC2)O1)n1cc(C#Cc2ccccc2[N+](=O)[O-])nn1 (some centres not stated)
inactive: all assays above

COc1ccc(OCC#Cc2cn([C@H](C)C[C@@H]3CC[C@H]([C@@H](C)C(=O)N4CCCC4)O3)nn2)cc1
inactive: all assays above

From ChEMBL document CHEMBL1155099, “Natural products in parallel synthesis: triazole libraries of nonactic acid” (2008)
